In ChEMBL document CHEMBL5038671, “Hydrophobic Tagging-Induced Degradation of PDEδ in Colon Cancer Cells” (ACS Med Chem Lett, 2022):

How the values were obtained:
SW480 [1] = experiment: Antiproliferative activity against human SW480 cells assessed as cell growth inhibition and measured after 72 hrs by CCK8 assay; conditions: SW480, 72 h
HCT-116 = experiment: Antiproliferative activity against human HCT-116 cells assessed as cell growth inhibition and measured after 72 hrs by CCK8 assay; conditions: HCT-116, 72 h
SW480 [2] = experiment: Antiproliferative activity against human SW480 cells assessed as apoptosis induction at 50 uM measured for 24 hrs by Annexin V-FITC/PI staining based flow cytometry analysis (reference value: 46%); assay type: functional
SW480 [3] = experiment: Down regulation of p-Akt expression in human SW480 cells measured for 24 hrs by western blot analysis; assay type: functional, cell-based
Method in brief: (§1)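 PDEδ downstream proteins examined in SW480 cells treated 24 h, by Western blot; blots repeated at least three times, bar graphs as mean ± SD.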

SW480 [4] = experiment: Down regulation of p-ERK expression in human SW480 cells measured for 24 hrs by western blot analysis; assay type: functional, cell-based; method in brief: as §1
SW480 [5] = experiment: Antiproliferative activity against human SW480 cells assessed as apoptosis induction at 30 uM measured for 24 hrs by Annexin V-FITC/PI staining based flow cytometry analysis (reference value: 46%); assay type: functional
SW480 [6] = experiment: Antiproliferative activity against human SW480 cells assessed as apoptosis induction at 40 uM measured for 24 hrs by Annexin V-FITC/PI staining based flow cytometry analysis (reference value: 46%); assay type: functional
[7] = target: Retinal rod rhodopsin-sensitive cGMP 3',5'-cyclic phosphodiesterase subunit delta (Homo sapiens, UniProt O43924); experiment: Binding affinity to PDE delta (unknown origin) assessed as dissociation constant measured after 2 hrs by fluorescence polarization assay
Chain of Retinal rod rhodopsin-sensitive cGMP 3',5'-cyclic phosphodiesterase subunit delta (O43924 whole entry): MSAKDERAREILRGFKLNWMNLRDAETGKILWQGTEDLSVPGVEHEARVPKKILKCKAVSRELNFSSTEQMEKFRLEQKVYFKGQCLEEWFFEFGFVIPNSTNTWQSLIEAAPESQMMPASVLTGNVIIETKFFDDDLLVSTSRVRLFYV

Row | SMILES | IC50 (SW480 [1]) | IC50 (HCT-116) | other results
1 | Cc1ccc(-n2nc3c(=O)n(CCCC(=O)NC45CC6CC(CC(C6)C4)C5)nc(C)c3c2C)cc1 | > 100 µM | > 100 µM | 
2 | Cc1ccc(-n2nc3c(=O)n(CCCC(=O)NCCCCNC(=O)CC45CC6CC(CC(C6)C4)C5)nc(C)c3c2C)cc1 | 7 µM | 50.7 µM | 
3 | Cc1ccc(-n2nc3c(=O)n(CCCC(=O)NCCc4ccc(NC(=O)CCCCCCNC(=O)CC56CC7CC(CC(C7)C5)C6)cc4)nc(C)c3c2C)cc1 | > 100 µM | > 100 µM | 
4 | Cc1ccc(-n2nc3c(=O)n(CCCC(=O)NCCCCCC(=O)NCC45CC6CC(CC(C6)C4)C5)nc(C)c3c2C)cc1 | > 100 µM | 32.5 µM | 
5 | Cc1ccc(-n2nc3c(=O)n(CCCC(=O)NCC(C)c4ccccc4)nc(C)c3c2C)cc1 (centres undefined) | 18.3 µM | 82.4 µM | Activity (SW480 [2]): 5.4%
6 | Cc1ccc(-n2nc3c(=O)n(CCCC(=O)NCCc4ccc(NC(=O)CCCC(=O)NCC56CC7CC(CC(C7)C5)C6)cc4)nc(C)c3c2C)cc1 | 19.8 µM | 39 µM | 
7 | Cc1ccc(-n2nc3c(=O)n(CCCC(=O)NCCCCCCNC(=O)CC45CC6CC(CC(C6)C4)C5)nc(C)c3c2C)cc1 | 4.8 µM | 7.7 µM | Activity (SW480 [3]): Dose-Dependent Effect; Activity (SW480 [4]): Dose-Dependent Effect; Activity (SW480 [5]): 15.23%; Activity (SW480 [6]): 83.67%
8 | Cc1ccc(-n2nc3c(=O)n(CCCC(=O)NCCOCCOCCNC(=O)CC45CC6CC(CC(C6)C4)C5)nc(C)c3c2C)cc1 | 5.4 µM | 18.5 µM | 
9 | Cc1ccc(-n2nc3c(=O)n(CCCC(=O)NCCc4ccc(NC(=O)CCCCCC(=O)NCC56CC7CC(CC(C7)C5)C6)cc4)nc(C)c3c2C)cc1 | > 100 µM | > 100 µM | 
10 | Cc1ccc(-n2nc3c(=O)n(CCCC(=O)NCCCCCCCCNC(=O)CC45CC6CC(CC(C6)C4)C5)nc(C)c3c2C)cc1 | 5.6 µM | 17.7 µM | 
11 | Cc1ccc(-n2nc3c(=O)n(CCCC(=O)NCCNC(=O)CC45CC6CC(CC(C6)C4)C5)nc(C)c3c2C)cc1 | 10 µM | 20.4 µM | 
12 | Cc1ccc(-n2nc3c(=O)n(CCCC(=O)NCCCC(=O)NCC45CC6CC(CC(C6)C4)C5)nc(C)c3c2C)cc1 | 8 µM | 11.4 µM | 
13 | Cc1ccc(-n2nc3c(=O)n(CCCC(=O)NCC45CC6CC(CC(C6)C4)C5)nc(C)c3c2C)cc1 | > 100 µM | > 100 µM | 
14 | Cc1ccc(-n2nc3c(=O)n(CCCC(=O)NCCc4ccc(NC(=O)CCCCCCCCCC(=O)NCC56CC7CC(CC(C7)C5)C6)cc4)nc(C)c3c2C)cc1 | 14 µM | > 100 µM | Ki [7]: > 1 µM
